Like-named read-outs stand apart in the source and are kept apart here.
Legend:
human wild type TTR = human wild type TTR (Homo sapiens, UniProt P02766); test: Isothermal titration calorimetry; settings: two-site binding model; for Kd: ITC
TTR [1] = target: T1, TTR (Homo sapiens, UniProt P02766); test: Surface plasmon resonance; type: binding; settings: SPR
TTR [2] = target: T1, TTR; test: Acid-mediated TTR amyloidogenesis; type: biochemical; settings: kinetic aggregation assay over 5 days, TTR 3.6 μM, ligand 3.0 μM
AC16 cells = test: Inhibition of V122I TTR cytotoxicity towards AC16 cells; type: cell-based, human; settings: TTR and ligands 8 μM
serum TTR = serum TTR (Homo sapiens, UniProt P02766); test: Stabilization of human serum TTR against acid-mediated denaturation; type: biochemical; settings: 50 μM compound, acid treatment 72 hours
COX-1 = COX-1 (Homo sapiens, UniProt P23219); test: COX-1 enzymatic inhibition; type: biochemical; settings: read-out: COX-1 inhibition
Sequence of COX-1 (P23219 24-599): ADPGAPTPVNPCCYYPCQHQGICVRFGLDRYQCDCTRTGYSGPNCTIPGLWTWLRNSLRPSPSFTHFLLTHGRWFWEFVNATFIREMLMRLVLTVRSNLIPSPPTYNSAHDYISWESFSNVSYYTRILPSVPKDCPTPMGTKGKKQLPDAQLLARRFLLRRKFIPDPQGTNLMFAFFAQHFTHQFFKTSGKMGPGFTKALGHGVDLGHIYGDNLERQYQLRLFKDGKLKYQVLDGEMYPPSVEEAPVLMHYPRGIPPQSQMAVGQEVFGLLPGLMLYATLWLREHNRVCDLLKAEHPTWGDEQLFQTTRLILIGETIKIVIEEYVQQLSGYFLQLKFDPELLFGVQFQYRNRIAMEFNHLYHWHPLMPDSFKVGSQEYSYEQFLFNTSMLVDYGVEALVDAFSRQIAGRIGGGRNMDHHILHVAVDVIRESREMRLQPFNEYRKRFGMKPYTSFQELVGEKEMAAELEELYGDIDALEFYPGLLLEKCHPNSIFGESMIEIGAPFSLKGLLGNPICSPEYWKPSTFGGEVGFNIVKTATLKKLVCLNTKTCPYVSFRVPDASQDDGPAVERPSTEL

IMR-32 cells = test: Inhibition of WT-TTR cytotoxicity towards IMR-32 neuroblastoma cells; type: cell-based, human; settings: fig. S8B
TTR [3] = target: T1, TTR; test: Fluorescence polarization; settings: competitive displacement of probe 1, apparent binding constant
Procedure, shortened: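 Competitive displacement of the fluorescent probe from the TTR thyroxine-binding pocket under physiological conditions. The test compound is titrated from 0.01 to 50 μM, and fluorescence polarization is read at excitation 485 nm and emission 525 nm. The dose-dependent drop in polarization is fitted to give the apparent binding constant, Kapp. Run in triplicate; SD reported.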

| fold lower target residence time than ligand 7 (TTR [1]) | inhibition at 10 µM (COX-1) [%] | Kapp (TTR [3]) [µM] | Compound | Kd (human wild type TTR; read-out: Kd1, first site) [nM] | Kd (human wild type TTR; read-out: Kd2, second site) [nM] | ITC binding affinity (in words) (human wild type TTR) | koff, fold faster than ligand 7 (TTR [1]) | Fibril formation at substoichiometric ligand (in words) (TTR [2]) | Rescue of AC16 cell viability from V122I TTR proteotoxicity (in words) (AC16 cells) | % tetramer at 72 hrs (of tetramer present at 0 hours) (serum TTR) [%] | Performance against WT-TTR toxicity in IMR-32 cells (in words) (IMR-32 cells) |
| --- | --- | --- | --- | --- | --- | --- | --- | --- | --- | --- | --- |
|  |  |  | O=C(c1cc(O)c(O)c([N+](=O)[O-])c1)c1ccccc1F [Ro 41-0960] | 15 | 2000 | low nanomolar affinity | ~ 5 x | dramatically slowed fibril formation | completely rescued |  |  |
| ~ 20 x | 94 |  | O=C(O)c1cccnc1Nc1cccc(C(F)(F)F)c1 [niflumic acid] |  |  |  |  |  | performed poorly | 11.5 | performed poorly |
|  |  |  | O=[N+]([O-])c1cc(O)c(O)c([N+](=O)[O-])c1 [3,5-dinitrocatechol] |  |  |  |  |  | performed poorly | 37.6 | performed poorly |
| ~40 x |  | 4.66 | O=C(O)Cc1ccccc1Nc1c(Cl)cccc1Cl [diclofenac] |  |  |  |  |  |  |  |  |

Reference: PMC3227540 (Science translational medicine, 2011)
